Assay results taken from ChEMBL document CHEMBL1926577, “Novel 1,3,4-heterodiazole analogues: synthesis and in-vitro antitumor activity” (2012).
Activity calls are given as the source filed them. The calls are words filed in the database; no cut-off is given here.

What was measured:
Assay type in all cases: functional
[1] = system: MOLT-4; test: Growth inhibition of human MOLT4 cells at 10 uM after 48 hrs by coulter counter method; conditions: MOLT-4, 48 h, read-out: GI
In short: (§1)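 NCI 60-cell-line panel, single dose. Compound dissolved first in DMSO, then diluted in phosphate-buffered saline so that every final dilution held under 1% DMSO. Duplicate wells received cells at 6 × 10⁴ cells/ml. Controls held PBS/DMSO at the same dilution. Plates were incubated 48 h at 37 °C under 5% CO₂. Cells were then diluted 10-fold in saline and counted on a Coulter counter, with counts corrected for the dilution. Results are given as percent growth inhibition.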

[2] = system: SK-MEL-28; test: Growth inhibition of human SK-MEL-28 cells at 10 uM after 48 hrs by coulter counter method; conditions: SK-MEL-28, 48 h, read-out: GI; in short: as §1
[3] = system: T47D; test: Growth inhibition of human T47D cells at 10 uM after 48 hrs by coulter counter method; conditions: read-out: GI; in short: as §1
[4] = system: LOX IMVI; test: Growth inhibition of human LOXIMVI cells at 10 uM after 48 hrs by coulter counter method; in short: as §1
[5] = Growth inhibition of human colon cancer cells after 48 hrs by coulter counter method; conditions: Cancer cell lines
In short: (§2)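 NCI 60-line panel cells. Compound is dissolved in DMSO and diluted in phosphate-buffered saline, with final DMSO below 1%. It is added in duplicate wells to cultures at 6 × 10⁴ cells/ml and held at 37 °C, 5% CO₂, humidified, for 48 h. Cells are diluted 10-fold in saline, counted by Coulter counter and dilution-corrected. Vehicle controls contain PBS plus DMSO.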

[6] = system: HCT-116; test: Growth inhibition of human HCT116 cells at 10 uM after 48 hrs by coulter counter method; conditions: HCT-116, 48 h, read-out: GI; in short: as §1
[7] = system: SNB-75; test: Growth inhibition of human SNB75 cells at 10 uM after 48 hrs by coulter counter method; conditions: SNB-75, 48 h, read-out: GI; in short: as §1
[8] = system: UACC-257; test: Growth inhibition of human UACC257 cells at 10 uM after 48 hrs by coulter counter method; conditions: UACC-257, 48 h, read-out: GI; in short: as §1
[9] = system: MDA-MB-468; test: Growth inhibition of human MDA-MB-468 cells at 10 uM after 48 hrs by coulter counter method; conditions: MDA-MB-468, 48 h, read-out: GI; in short: as §1
[10] = system: A549; test: Growth inhibition of human A549 cells at 10 uM after 48 hrs by coulter counter method; conditions: A549, 48 h, read-out: GI; in short: as §1
[11] = system: CAKI-1; test: Growth inhibition of human Caki1 cells at 10 uM after 48 hrs by coulter counter method; in short: as §1
[12] = Growth inhibition of human prostate cancer cells after 48 hrs by coulter counter method; conditions: Cancer cell lines; in short: as §2
[13] = system: HT-29; test: Growth inhibition of human HT-29 cells at 10 uM after 48 hrs by coulter counter method; conditions: HT-29, 48 h, read-out: GI; in short: as §1
[14] = system: UACC-62; test: Growth inhibition of human UACC62 cells at 10 uM after 48 hrs by coulter counter method; conditions: UACC-62, 48 h, read-out: GI; in short: as §1
[15] = system: UO-31; test: Growth inhibition of human UO31 cells at 10 uM after 48 hrs by coulter counter method; in short: as §1
[16] = system: NCI-H23; test: Growth inhibition of human NCI-H23 cells at 10 uM after 48 hrs by coulter counter method; conditions: NCI-H23, 48 h, read-out: GI; in short: as §1
[17] = system: NSCLC; test: Growth inhibition of human NSCLC cells after 48 hrs by coulter counter method; in short: as §2
[18] = system: MDA-MB-435; test: Growth inhibition of human MDA-MB-435 cells at 10 uM after 48 hrs by coulter counter method; conditions: MDA-MB-435, 48 h, read-out: GI; in short: as §1
[19] = system: EKVX; test: Growth inhibition of human EKVX cells at 10 uM after 48 hrs by coulter counter method; conditions: read-out: GI; in short: as §1
[20] = system: NCI-H226; test: Growth inhibition of human NCI-H226 cells at 10 uM after 48 hrs by coulter counter method; conditions: NCI-H226, 48 h, read-out: GI; in short: as §1
[21] = system: PC-3; test: Growth inhibition of human PC3 cells at 10 uM after 48 hrs by coulter counter method; conditions: PC-3, 48 h, read-out: GI; in short: as §1
[22] = system: MCF7; test: Growth inhibition of human MCF7 cells at 10 uM after 48 hrs by coulter counter method; conditions: MCF7, 48 h, read-out: GI; in short: as §1
[23] = Growth inhibition of human ovarian cancer cells after 48 hrs by coulter counter method; conditions: Cancer cell lines; in short: as §2
[24] = Growth inhibition of human renal cancer cells after 48 hrs by coulter counter method; conditions: Cancer cell lines; in short: as §2
[25] = system: RPMI-8226; test: Growth inhibition of human RPMI8226 cells at 10 uM after 48 hrs by coulter counter method; conditions: RPMI-8226, 48 h, read-out: GI; in short: as §1
[26] = system: SNB-19; test: Growth inhibition of human SNB19 cells at 10 uM after 48 hrs by coulter counter method; conditions: SNB-19, 48 h, read-out: GI; in short: as §1
[27] = Growth inhibition of human leukemia cells after 48 hrs by coulter counter method; conditions: Leukemia cell; in short: as §2
[28] = system: CCRF-CEM; test: Growth inhibition of human CCRF-CEM cells at 10 uM after 48 hrs by coulter counter method; conditions: read-out: GI; in short: as §1
[29] = system: M14; test: Growth inhibition of human M14 cells at 10 uM after 48 hrs by coulter counter method; conditions: M14, 48 h, read-out: GI; in short: as §1
[30] = system: U-251; test: Growth inhibition of human U251 cells at 10 uM after 48 hrs by coulter counter method; conditions: U-251, 48 h, read-out: GI; in short: as §1
[31] = system: ACHN; test: Growth inhibition of human ACHN cells at 10 uM after 48 hrs by coulter counter method; conditions: read-out: GI; in short: as §1
[32] = system: SF-295; test: Growth inhibition of human SF295 cells at 10 uM after 48 hrs by coulter counter method; conditions: SF-295, 48 h, read-out: GI; in short: as §1
[33] = system: Malme-3M; test: Growth inhibition of human MALME-3M cells at 10 uM after 48 hrs by coulter counter method; in short: as §1
[34] = system: TK-10; test: Growth inhibition of human TK10 cells at 10 uM after 48 hrs by coulter counter method; conditions: TK-10, 48 h, read-out: GI; in short: as §1
[35] = system: SK-MEL-5; test: Growth inhibition of human SK-MEL-5 cells at 10 uM after 48 hrs by coulter counter method; conditions: SK-MEL-5, 48 h, read-out: GI; in short: as §1
[36] = system: SF-268; test: Growth inhibition of human SF268 cells at 10 uM after 48 hrs by coulter counter method; conditions: SF-268, 48 h, read-out: GI; in short: as §1
[37] = read-out: LC50 (the source's name)

## O=C1CN2N=C(c3ccccc3)SC2=N1
[1]
  inhibition of growth at 10 µM: 37.5%
[2]
  inhibition of growth at 10 µM: 10.4%
[3]
  inhibition of growth at 10 µM: 33.2%
[4]
  growth inhibition (GI): Active
[5]
  GI50: 9.4 µM
  LC50: 67.1 µM
  TGI: 24.9 µM
[6]
  inhibition of growth at 10 µM: 42.6%
[7]
  inhibition of growth at 10 µM: 88.3%
[8]
  inhibition of growth at 10 µM: 48.4%
[9]
  inhibition of growth at 10 µM: 61.5%
[10]
  inhibition of growth at 10 µM: 39.2%
[11]
  growth inhibition (GI): Active
[12]
  GI50: 7.6 µM
  TGI: 18.3 µM
[12]; [37]
  CC50: 50.8 µM
[13]
  inhibition of growth at 10 µM: 36.2%
[14]
  inhibition of growth at 10 µM: 27.8%
[15]
  growth inhibition (GI): Active
[16]
  inhibition of growth at 10 µM: 21.6%
[17]
  GI50: 9.7 µM
  TGI: 20.7 µM
[17]; [37]
  CC50: 55.7 µM
[18]
  inhibition of growth at 10 µM: 30.4%
[19]
  inhibition of growth at 10 µM: 94.5%
[20]
  inhibition of growth at 10 µM: 27.7%
[21]
  inhibition of growth at 10 µM: 30.1%
[22]
  inhibition of growth at 10 µM: 46.4%
[23]
  GI50: 7.7 µM
  TGI: 33.5 µM
[23]; [37]
  CC50: 83.9 µM
[24]
  GI50: 8.9 µM
  TGI: 16.6 µM
[24]; [37]
  CC50: 42.3 µM
[25]
  inhibition of growth at 10 µM: 72.2%
[26]
  inhibition of growth at 10 µM: 23.2%
[27]
  GI50: 4.1 µM
  TGI: 25.9 µM
[27]; [37]
  CC50: > 100 µM
[28]
  inhibition of growth at 10 µM: 88.2%
[29]
  inhibition of growth at 10 µM: 30.2%
[30]
  inhibition of growth at 10 µM: 58.3%
[31]
  inhibition of growth at 10 µM: 29.5%
[32]
  inhibition of growth at 10 µM: 90.6%
[33]
  growth inhibition (GI): Active
[34]
  inhibition of growth at 10 µM: 25.4%
[35]
  inhibition of growth at 10 µM: 35.2%
[36]
  inhibition of growth at 10 µM: 20%
